Assay outcomes: PubChem BioAssay, several laboratories
In the library only some 4.6% were active in any assay of this set; here they are far more common.
RAM network inh – inhibitors of the yeast RAM network, primary screen, dse1pr::URA3 reporter, 5-FOA selection. S. cerevisiae dse1pr::URA3 reporter, 5-FOA growth OD615, 2 d; analog-sensitive cbk1-as2 kinase mutant strain. inhibition, % at 50 µM. actives 1.8% (n = 190,000). AID 868, 2007;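 active = inhibition above a set limit, 3 SD over mean compound inhibition, cut at about 8.4% in these data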;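 also: 0% = DMSO-only wells with no growth and 100% = 10 µM 1-NA-PP1 full growth; inhibition rescues growth on 5-FOA so higher OD means more RAM inhibition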
Arbovirus anti – antivirals against arbovirus infection, primary screen, cell-based, full library, 10K replicate subset; arbovirus infection cell-based antiviral screen; inhibition, % at 10 µM; actives 0.37% (n = 200,000); AID 1251, 2008; in the data active = inhibition above about 30%
Calb biofilm kill – clotrimazole potentiators killing C. albicans biofilm, primary screen, 4-compound mixtures; actives 0.02% (n = 120,000); C. albicans biofilm persisters + clotrimazole, fluorescence viability; primary screen in compound mixtures of four per well; inhibition, % at 7.6 µM;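 active = inhibition above 30.3% in the primary screen of four-compound pools, then above 30% when the compound was retested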;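 also: compounds exposed to preformed 24 h biofilms for 48 h; 0% = untreated biofilm control and 100% = clotrimazole plus chlorhexidine kill blank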
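Assay system: C. albicans biofilms / Medium: RPMI/MOPS medium, pH 7.0 / Schedule: biofilm formation 24 h, compound exposure 48 h, 37 °C / Measured by: Alamar Blue fluorescence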
p47phox inh – p47phox/p22phox peptide binding inhibitors, primary screen, biochemical, uHTS, NADPH oxidase regulatory subunit | Neutrophil cytosol factor 1 (Homo sapiens), P14598 | fluorescence polarization, 2 h | inhibition, % at 24.7 µM | actives 0.53% (n = 220,000) | AID 1274, 2008;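 active = inhibition above about 30%, limit read from the data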;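 also: 0% = p47phox with labelled peptide and 100% = labelled peptide alone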
Hck-Nef inh – inhibitors of Nef-activated human Hck kinase, primary screen, biochemical, Z-Lyte FRET, 384-well, Hck-YEEI; Tyrosine-protein kinase HCK (Homo sapiens), P08631; Recombinant Hck-YEEI plus Nef, Z-Lyte FRET kinase assay; inhibition, % at 20 µM; actives 0.68% (n = 220,000);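 active = Hck-Nef kinase inhibition above about 50%, limit read from the data; inactive = inhibition below that limit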;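 also: 0% = DMSO with Hck plus Nef and 100% = Hck alone without Nef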
Target sequence (P08631 whole entry, looked up): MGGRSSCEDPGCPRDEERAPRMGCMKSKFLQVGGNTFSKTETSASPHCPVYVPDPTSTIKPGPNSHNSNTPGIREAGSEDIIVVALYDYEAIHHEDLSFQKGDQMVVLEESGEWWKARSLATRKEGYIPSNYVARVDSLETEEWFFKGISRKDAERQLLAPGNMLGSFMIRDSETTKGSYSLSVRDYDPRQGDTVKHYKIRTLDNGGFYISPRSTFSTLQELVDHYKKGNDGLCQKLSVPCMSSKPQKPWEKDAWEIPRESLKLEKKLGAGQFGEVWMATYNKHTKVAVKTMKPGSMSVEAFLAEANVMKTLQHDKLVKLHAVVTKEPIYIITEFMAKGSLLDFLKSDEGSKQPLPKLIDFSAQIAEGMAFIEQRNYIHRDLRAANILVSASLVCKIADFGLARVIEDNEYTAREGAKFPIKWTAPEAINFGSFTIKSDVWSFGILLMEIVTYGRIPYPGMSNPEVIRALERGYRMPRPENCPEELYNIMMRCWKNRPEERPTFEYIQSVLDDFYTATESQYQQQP
WT yeast gro inh – growth inhibition of WT strain, primary screen, mitochondrial fusion inhibitor project, WT and mutant strains, chemical genetic | mitochondrial fusion phenotypic screen | inhibition, % at 10 µM | actives 2.1% (n = 190,000) | AID 1362, 2008; in the data active = inhibition above about 58%; tested in S. cerevisiae
Hck Nef conf – retest of Hck:Nef kinase inhibitor hits, confirmation, biochemical, Z-Lyte FRET, 384-well, p-Tyr peptide counterscreen; calls only at 10 µM; Recombinant Hck-YEEI:Nef, Z-Lyte FRET kinase assay; shares compounds with Hck-Nef inh; AID 463188, 2010; actives 28% (n = 1,300);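 active = average inhibition of at least 50%, with Z-scores no higher than 3 in both the phospho-tyrosine peptide and fluorescence counterscreens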
* = called active by the depositor; i = inactive; x = not tested or not shown; + = active, no number.

SMILES | RAM network inh | Arbovirus anti | Calb biofilm kill | p47phox inh | Hck-Nef inh | WT yeast gro inh | Hck Nef conf
CC(C)[C@H](CO)N(Cc1cccc(F)c1)c1nc(Nc2cccc(Cl)c2)c2ncn(C(C)C)c2n1 | x | x | 31.2 | -20.8 | 68.0* | x | +
CCOc1cc(/C=N/N=C2/NC(=O)C(CC(=O)O)S2)ccc1OCc1ccc(Cl)cc1Cl (centres undefined) | 2.0 | 6.5 | 8.0 | -21.2 | 53.7* | 3.0 | i
C=CCSc1nc2ccccc2c(=O)n1Cc1ccccc1 | 2.0 | 0.9 | 6.2 | 14.0 | 20.5 | 23.6 | x
Cc1ccc(Oc2ccc(-c3nc(N)nc(N)n3)cc2)cc1C | 7.0 | -1.3 | x | -12.8 | 75.7* | 41.8 | i
Cc1ccc(C(=O)Nc2cccc(C(F)(F)F)c2)cc1NC(=O)c1cnnc2ccccc12 | x | x | 16.5 | 12.9 | 73.7* | x | i
CCOC(=O)N1CCN(C(=O)c2c(N)no[n+]2[O-])CC1 | 2.9 | 6.8 | 0.2 | -1.0 | 26.3 | 2.1 | x
CN(Cc1ccc(OCC(O)CN2CCCCC2)cc1)Cc1ccnc2ccccc12 (centres undefined) | 0.6 | 7.5 | 9.5 | -11.3 | -3.1 | 4.3 | x
COc1ccc(-c2csc(NC(=O)c3ccccc3NS(=O)(=O)c3ccc(F)c(F)c3)n2)cc1 | 8.4 | -32.9 | -24.4 | -58.0 | 79.9* | 87.3* | +
C/C(=N\NC(=O)C1CC1)c1cccs1 | 3.4 | -1.3 | 18.8 | 11.4 | -0.7 | -1.9 | x
COCCNc1nnc(SCC(=O)c2ccc3c(c2)OCO3)s1 | 3.0 | 0.8 | x | -4.1 | -0.1 | -1.3 | x
O=S(=O)(NC1CCCCCC1)c1ccc(Br)s1 | 1.2 | 6.4 | 16.0 | -12.2 | 8.0 | 28.5 | x
CC(=O)Nc1sc2c(c1C(c1cccc(Cl)c1)N1CCN(CCO)CC1)CCCC2 (centres undefined) | 0.2 | -20.0 | 5.6 | -9.2 | 1.4 | 11.9 | x
CC[C@H](CO)Nc1nc(Nc2cccc(Cl)c2)c2ncn(C(C)C)c2n1 | x | x | 11.3 | -11.8 | 110.0* | x | +
COc1cccc(CNC(=O)c2ccc(S(=O)(=O)N3CCCC3)cc2)c1 | 1.4 | -0.8 | x | -14.6 | -0.2 | -43.6 | x
Cc1sc(NC(=O)c2ccco2)c(C(c2cccnc2)N2CCN(CCO)CC2)c1C (centres undefined) | 2.2 | -1.7 | 12.5 | -6.7 | 23.8 | -6.6 | x
CC(C)OC(=O)c1cccc(-c2ccc(C=O)o2)c1 | -0.1 | 5.1 | 8.7 | -10.3 | 11.6 | 13.8 | x
c1ccc(COc2ccc(Nc3ncnc4nc[nH]c34)cc2)cc1 | 1.4 | -14.0 | x | -12.7 | 68.5* | -9.6 | +
CSCCC(NS(=O)(=O)c1ccc(Cl)cc1)C(=O)OCC(=O)c1c(C)[nH]c2ccccc12 (centres undefined) | 10.0* | -29.2 | -2.9 | -23.9 | 2.2 | 10.8 | x
CC(C)(C)C(=O)/C=C/c1ccc(Oc2ccccc2)cc1 | x | x | 6.4 | -11.9 | -2.6 | x | x
O=C(c1cnn(C(=O)COc2ccc(Cl)cc2)c1)c1ccccc1O | 0.4 | -4.8 | 10.8 | -5.0 | 50.3* | 0.9 | +
CCOC(=O)N1[C@@H]2C=C(C)[C@@H]2[C@@H]2[C@@H](C)C(=O)N21 | 0.0 | 8.2 | 3.8 | -4.4 | 3.3 | -24.0 | x
Cn1nnnc1SCC(=O)C(C)(C)C | 1.9 | -2.7 | 7.2 | -5.2 | 18.4 | -6.9 | x
Nc1[nH]nc2nc3ccccc3cc12 | 0.9 | 11.4 | 25.1 | 2.0 | 32.0 | -6.6 | x
Cc1ccc(S(=O)(=O)NC(=O)c2cccn2C)cc1 | 2.0 | 0.6 | x | 3.7 | 0.1 | 16.5 | x
